In ChEMBL document CHEMBL1955761, “Privileged scaffolds or promiscuous binders: a comparative study on rhodanines and related heterocycles in medicinal chemistry” (J Med Chem, 2012):
Calls of active or inactive are those of the source.

How the values were obtained:
Escherichia coli [1] = test: Inhibition of Escherichia coli MurA using PEP as substrate assessed as inorganic phosphate release at 25 uM preincubated for 10 mins measured after 60 mins […]
Dengue virus = test: Inhibition of Dengue virus NS2B-NS3 protease using Abz-NleKRRS-3-(NO2)Y as substrate at 50 uM preincubated for 15 mins measured every sec for 15 mins by fluorimetric analysis
Prothrombin (Bos taurus) = Prothrombin (Bos taurus) (UniProt P00735); test: Inhibition of bovine plasma thrombin using Boc-Val-Pro-Arg-AMC as substrate at 25 uM preincubated for 15 mins measured after 10 mins by fluorimetric assay
How it was run: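 Purchased bovine plasma thrombin at 10 nM final, preincubated 15 min with 25 μM inhibitor; reaction started with 50 μM substrate. Buffer 50 mM Tris-HCl pH 7.5, 150 mM NaCl, 0.05% Tween 20. Triplicate, averaged.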

Escherichia coli [2] = test: Inhibition of Escherichia coli MetAP at 10 uM after 15 mins by fluorescence analysis

SMILES | inhibition (Escherichia coli [1]) | inhibition (Dengue virus) | inhibition (Prothrombin (Bos taurus)) | inhibition (Escherichia coli [2])
COc1ccc(/C=C/C=C2\SC(=O)NC2=O)cc1 | 13% | 18% | 11% | inactive
C/C(=C1/SC(=S)NC1=O)c1cccs1 | 11% | 45% | 17% | inactive
O=C1NC(=O)/C(=C/c2ccc([N+](=O)[O-])cc2)S1 | inactive | inactive | inactive | 13%
COc1ccc(/C=C2\SC(=O)NC2=O)cc1 | 84% | 19% | 32% | 11%
Cn1cc(/C=C2\SC(=O)NC2=O)c2ccccc21 | inactive | 41% | 25% | inactive
O=C1NC(=O)/C(=C/c2ccc(O)c(O)c2)S1 | 78% | 44% | 37% | 90%
O=C1NC(=S)S/C1=C\c1sccc1Cl | 43% | 47% | 28% | inactive
O=C1NC(=S)S/C1=C1/CCOc2ccccc21 | inactive | 44% | 18% | inactive
O=C1NC(=S)N/C1=C\c1c(F)c(F)c(F)c(F)c1F | 17% | 24% | 29% | 13%
O=C1NC(=S)S/C1=C\c1ccc(O)cc1 | 24% | 47% | 34% | inactive
COc1cccc(/C=C2\SC(=S)NC2=O)c1 | 10% | 33% | 11% | inactive
O=C1NC(=S)N/C1=C\c1sccc1Br | 31% | 44% | 11% | inactive
O=C1NC(=S)S/C1=C\c1ccco1 | 17% | 52% | 25% | inactive
O=C1NC(=S)S/C1=C\c1cnc[nH]1 | 18% | 53% | 31% | 18%
N#Cc1ccc(/C=C2\NC(=S)NC2=O)cc1 | inactive | 37% | 11% | inactive
CC(=O)N1C(=S)NC(=O)[C@@H]1Cc1ccccc1 | 19% | inactive | inactive | 12%
O=C1NC(=O)/C(=C/c2c(F)c(F)c(F)c(F)c2F)N1 | 18% | 14% | 18% | inactive
O=C1NC(=O)C(Cc2ccccc2)S1 (stereo not drawn) | inactive | inactive | inactive | inactive
O=C1NC(=S)N/C1=C\c1c[nH]c2ccccc12 | 77% | 55% | 22% | inactive
O=C1NC(=O)/C(=C/c2ccc(Cl)s2)S1 | 38% | 11% | 29% | inactive
O=C1NC(=S)S/C1=C\c1ccc(O)c(O)c1 | 89% | 50% | 35% | 65%
O=C1NC(=O)/C(=C/c2sccc2Br)S1 | 44% | inactive | 18% | inactive
O=C1NC(=O)/C(=C/c2ccccc2)N1 | 100% | 38% | inactive | 17%

SMILES | inhibition (Escherichia coli [1]) | inhibition (Dengue virus) | inhibition (Prothrombin (Bos taurus)) | inhibition (Escherichia coli [2])
O=C1NC(=S)N/C1=C\c1ccc(Cl)cc1Cl | 22% | 41% | 20% | 15%
O=C1NC(=S)N/C1=C\C1CCCCC1 | 16% | 30% | 18% | 20%
CC(=O)N1C(=S)NC(=O)[C@H]1Cc1ccccc1 | 15% | inactive | inactive | inactive
O=C1NC(=O)C(Cc2ccc(O)c(O)c2)N1 (stereo not drawn) | 79% | inactive | inactive | 84%
O=C1NC(=O)/C(=C/c2ccc(Cl)cc2Cl)S1 | inactive | 13% | 28% | inactive
O=C1NC(=O)/C(=C/c2cccs2)N1 | inactive | 16% | 22% | inactive
O=C1NC(=O)/C(=C/c2ccc3ccccc3c2)N1 | inactive | 36% | inactive | 46%
O=C1NC(=S)S/C1=C\c1sccc1Br | 20% | 60% | 24% | inactive
CC(=O)N1C(=S)NC(=O)[C@@H]1CC(C)C | inactive | inactive | inactive | 13%
CC(=O)n1cc(/C=C2\SC(=O)NC2=O)c2ccccc21 | inactive | 11% | inactive | inactive
O=C1NC(=O)/C(=C/c2ccco2)S1 | 41% | 20% | 19% | inactive
CC(=O)n1cc(/C=C2\NC(=S)NC2=O)c2ccccc21 | 13% | 43% | 11% | 15%
O=C1NC(=S)S/C1=C\c1cccs1 | inactive | 44% | 18% | inactive
O=C1NC(=O)/C(=C/c2ccc(Br)s2)N1 | inactive | 22% | 22% | inactive
CC(=O)N1C(=S)NC(=O)[C@@H]1Cc1c[nH]c2ccccc12 | inactive | inactive | inactive | inactive
O=C1NC(=O)/C(=C/c2sccc2Cl)S1 | 12% | 23% | 11% | inactive
O=C1NC(=S)N/C1=C1/CCOc2ccccc21 | 43% | 43% | 18% | 28%
Cc1ccc(/C=C2\NC(=S)NC2=O)cc1 | inactive | 31% | 14% | 15%
CCCCC/C=C1\SC(=S)NC1=O | 14% | 35% | 18% | 21%
O=C1NC(=S)N/C1=C\c1sccc1Cl | 19% | 46% | 19% | inactive
O=C1NC(=S)N/C1=C\c1ccc(O)c(O)c1 | 46% | 36% | 23% | 86%
O=C1NC(=S)S/C1=C\c1ccccn1 | – | – | inactive | –
Cc1ccc(/C=C2\SC(=S)NC2=O)cc1 | – | – | 23% | –
